Only some compounds are listed: those with a hit (about 1.8% of all), similar ones and a draw of the others.
Tn6 DDE FP: disrupts Tn6 cyclic peptide binding to fibrin D-Dimer-E complex | P02675 | Fibrin DD(E) TRITC-Tn6 fluorescence polarization displacement | inhibition, % at 8.3 µM | hit rate 0.21% among 370,000 | AID 720509;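 active = inhibition above a per-campaign cutoff: mean of compounds within control limits plus 3 SD, cut at about 15% in these data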;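 also: 0% = median of all compound wells on the plate and 100% = blocking peptide control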
Target sequence (P02675 whole entry, looked up): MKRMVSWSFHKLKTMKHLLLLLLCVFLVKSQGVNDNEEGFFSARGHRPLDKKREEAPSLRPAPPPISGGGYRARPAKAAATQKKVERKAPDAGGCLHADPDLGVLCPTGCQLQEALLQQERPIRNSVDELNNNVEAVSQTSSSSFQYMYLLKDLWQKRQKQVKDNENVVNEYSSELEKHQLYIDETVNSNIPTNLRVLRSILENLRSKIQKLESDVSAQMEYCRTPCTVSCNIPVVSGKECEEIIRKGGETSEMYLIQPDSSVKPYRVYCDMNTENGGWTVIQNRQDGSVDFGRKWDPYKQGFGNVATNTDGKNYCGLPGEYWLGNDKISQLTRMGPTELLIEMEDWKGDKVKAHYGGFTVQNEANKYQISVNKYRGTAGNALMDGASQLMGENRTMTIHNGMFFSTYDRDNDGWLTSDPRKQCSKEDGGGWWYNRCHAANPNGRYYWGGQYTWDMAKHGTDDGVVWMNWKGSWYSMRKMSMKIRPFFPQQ
SIAE primary: inhibitors of human sialic acid acetylesterase SIAE | Q9HAT2 | SIAE FP-Rh probe binding, fluorescence polarization | inhibition, % at 9.66 µM | hit rate 0.69% among 370,000;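 active = inhibition above a cutoff: mean of compounds within the control limits plus 3 SD of those, cut at about 17% in these data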;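 also: 0% = plate median of compound wells and 100% = probe without SIAE protein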
TCR-CD3 inh: inhibitors of human TCR-CD3 interaction; AID 651800; hit rate 0.37% among 360,000; inhibition, % at 9.4 µM; TAMRA-labeled TCR probe fluorescence, biochemical; in the data active = inhibition above about 19%;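 also: recombinant mutant TCR 2C K166C tagged with TAMRA read by polarization; 0% = receptor in buffer alone and 100% = receptor with positive control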
ABHD4 inh: inhibitors of mouse ABHD4; Q8VD66; purified mABHD4, FP-Rh probe fluorescence polarization; inhibition, % at 8.92 µM; hit rate 0.54% among 370,000; AID 720543;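 active = inhibition exceeding the mean over every tested compound plus 3 SD, cut at about 30% in these data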;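 also: 0% = plate median of compound wells and 100% = S159A mutant with DMSO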
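Test system: mABHD4 protein; Read-out basis: % inhibition; Incubation: 45 min + 60 min at 25 °C; Repeats: single replicate; Technique: fluorescence polarization with parallel and perpendicular emission, 525/598 nm; Compound: 8.92 µM, single dose; Benchmarks: full inhibition S159A mutant plus DMSO, zero as sample-well median.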
DDE Tn7 FP inh: DD(E)-Tn7 binding inhibition, primary FP screen | P02675 | FP displacement of FITC-Tn7 peptide from fibrin DD(E); 0% = median of compound wells per plate | inhibition, % at 8.3 µM | hit rate 0.13% among 370,000 | AID 720508;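 active = inhibition above the mean of compounds falling within the control limits plus 3 SD of them, cut at about 14% in these data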;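 also: 0% = plate median of compound wells and 100% = 10 µM Aha-Tn7 peptide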
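Also added: labelled Tn7 tracer, 0.1 µM; Assay system: human fibrin DD(E) protein; Amount: 2 µM fibrin DD(E); Schedule: 10 min compound pre-incubation, 3 h probe incubation at room temperature; Repeats: one replicate per compound; Read-out basis: percent inhibition; Measured by: fluorescence polarization of the labelled Tn7 tracer.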
HTRA1 inhibitor: inhibitors of human serine peptidase HTRA1; recombinant HTRA1, FP-rhodamine activity-based probe, fluorescence polarization; inhibition, % at 5.96 µM; hit rate 0.5% among 340,000; AID 504803; in the data active = inhibition above about 36%;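 also: 0% = enzyme with DMSO and 100% = wells lacking enzyme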
DDE Tn6 FP ctr: counter-screen for inhibitors of Tn6 peptide binding to fibrin DD(E) | hit rate 2% among 680 | inhibition, % at 8.3 µM | TRITC-Tn6 fluorescence polarization displacement; 0% = median of compound wells, not DMSO | shares compounds with Tn6 DDE FP | AID 720621;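 active = inhibition above the mean of test compounds lying between the control limits plus 3 SD of those, cut at about 14% in these data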;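 also: 0% = median of compound wells and 100% = wells with Aha-Tn7 blocking peptide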
DDE Tn6 confirm: DD(E)-Tn6 binding inhibition, FP confirmation; shares compounds with Tn6 DDE FP; FP displacement of TRITC-Tn6 peptide from DD(E); 0% = per-plate median of test wells; inhibition, % at 8.3 µM; hit rate 10% among 680; AID 720631;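 active = inhibition above the mean of compounds lying within the control limits plus 3 SD, cut at about 16% in these data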;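 also: 100% = high control wells holding a competing inhibitor peptide at 10 µM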
Numbers without * were called inactive; . = not tested or not shown.

SMILES	Tn6 DDE FP	SIAE primary	TCR-CD3 inh	ABHD4 inh	DDE Tn7 FP inh	HTRA1 inhibitor	DDE Tn6 FP ctr	DDE Tn6 confirm
C#CCn1c(S(=O)(=O)Cc2ccccc2Cl)nc(-c2ccccc2)c1-c1ccccc1	16*	-2	5	-8	-3	-4	12	8
Cc1cc(C)n(CC(O)Cn2c(C)c(C)c3ccccc32)n1 (configuration not stated)	19*	12	7	1	3	-8	-2	1
Cc1ccc(S(=O)(=O)N2CCCC2C(c2ccccc2O)c2cn(C)c3ccccc23)cc1 (configuration not stated)	-3	-7	.	-2	4	.	.	.
NC(=O)C1CCN(c2nc(-c3ccc(N)cc3)cs2)CC1	-3	-5	.	7	-1	.	.	.
O=C1NC[C@@H](c2ccccc2)OC(=O)[C@@H](Cc2ccc(F)cc2)CC/C=C/C[C@@H]1CC(=O)N(CCO)Cc1ccccc1	16*	-2	8	-10	8	-14	7	0
CCn1c(=O)n(CC(=O)N2CCOCC2)c(=O)c2ccccc21	-2	6	.	4	0	.	.	.
CCOC(=O)N1C(=O)C[C@](Sc2ccc(OC)cc2)(C(=O)N2CCOCC2)[C@H]1c1ccc(OC)cc1	1	0	.	-2	8	.	.	.
CCCCNC(=O)/C=C1\Sc2ccccc2NC1=O	-5	0	-2	-3	6	1	.	.
O=C(CN1CCc2onc(-c3cccc(-n4cc(CO)nn4)c3)c2C1=O)N1CCOCC1	2	1	.	4	-6	.	.	.
C=CCN1[C@@H](Cc2ccccc2)COc2cccc(N3CCCC3)c2S1(=O)=O	-9	1	.	-3	-9	.	.	.
COc1cccc(NC(=O)c2ccccc2N2C(=O)C3C4C=CC(C5CC45)C3C2=O)c1 (configuration not stated)	0	0	0	-7	6	-32	.	.
C#CCNC(=O)C[C@@H]1C(=O)N(Cc2ccc(OC)cc2)/C2=C/CCCCC[C@@]21C(=O)OCC	2	2	.	11	6	.	.	.
COc1ccc(OC)c(C(=O)NC(CC(N)=O)c2ccc(NCCN3CCCC3)c([N+](=O)[O-])c2)c1 (configuration not stated)	16*	0	-5	-2	4	7	4	-5
CC(=O)Nc1ccc2c(c1)C(C)(C)C(C)N2C (configuration not stated)	22*	-282	-53	-187	-5	.	2	7
Nc1sccc1C(=O)c1ccccc1	15*	6	-3	13	3	.	1	0
CCOc1ccccc1NC(=O)NCc1ccccn1	19*	3	4	5	3	-1	8	5
S=C(Nc1cccc(Cl)c1)OCCN1CCCC12CCC(c1ccccc1)CC2 (configuration not stated)	-6	-5	.	2	0	.	.	.
CCCCn1c(O)c(C(CC)=Nc2ccc3c(c2)CCC3)c(=O)[nH]c1=O	17*	6	2	-1	1	-3	2	-2
CNc1ccc(/C=C2\CSc3ccccc3C2=O)cc1[N+](=O)[O-]	19*	-4	8	0	-2	5	4	5
CS(=O)(=O)c1cccc(C(=O)Nc2ccccc2Cc2ccccc2)c1	16*	3	-2	-4	-3	-3	0	-3
CCN(CC)C(=O)CC[C@@H]1CC[C@]2(CCCN(Cc3cccc4ccccc34)C2)O1	6	3	.	-3	-5	.	.	.
C=CCNc1nc(NCCOC)c2sc(-c3ccccc3)cc2n1	3	-6	4	3	4	.	.	.
Cc1ccc(C)c(Cn2nnc3c(=O)[nH]c(C4CCN(S(=O)(=O)c5ccc(S(=O)(=O)NC6CC6)cc5)CC4)nc32)c1	18*	-42	6	-52	-2	-80	6	6
CCC(C)(C(=O)NC1CCCCC1)N(C(=O)Cc1cccs1)c1ccccc1 (configuration not stated)	15*	-4	4	0	0	-8	1	2
CC1CCN(S(=O)(=O)c2ccc(C(=O)Nc3nnc(C4CC4)o3)cc2)CC1	21*	3	2	-2	2	2	-3	-4
SMILES	Tn6 DDE FP	SIAE primary	TCR-CD3 inh	ABHD4 inh	DDE Tn7 FP inh	HTRA1 inhibitor	DDE Tn6 FP ctr	DDE Tn6 confirm
CC1Cc2ccccc2N1C(=O)COC(=O)c1c2c(nc3ccccc13)CCCCC2 (configuration not stated)	-5	-14	-2	-6	1	-37	.	.
C[C@H]1C2CC(OC(=O)Nc3cccc(C(F)(F)F)c3)C(C2)[C@H]2CCCCN21 (some centres not stated)	-3	2	.	7	6	.	.	.
CCCn1c(NC(=O)c2ccccc2)nc(Cc2ccccc2)c1Cc1ccccc1	0	-6	.	5	6	.	.	.
N#C/C(=C(/O)c1ccccc1F)c1nc2cc(C(F)(F)F)ccc2s1	-1	3	0	11	3	-10	.	.
COCCn1c(C)cc(C2=NNC(=Nc3ccccc3)SC2)c1C	17*	6	1	11	-1	16	6	-7
c1ccc(-c2nc(-n3ccnc3)nc(-n3ccnc3)n2)cc1	15*	-6	0	11	7	-7	2	-3
CC(=O)c1cccc(NC(=S)NC(=O)c2ccccc2)c1	-1	6	-4	0	0	-2	.	.
CCCCNc1c(-c2cccc(SC(C)CC)c2)nc2ccc(Cl)cn12 (configuration not stated)	0	6	2	9	-12	-1	.	.
COCC(=O)NCc1ccc2c(c1)cc(C)n2C	21*	-1	14	18	3	-2	1	0
O=c1c2cccnc2[nH]c(=S)n1CCCN1CCN(c2ccccc2F)CC1	17*	-4	3	1	7	-5	1	-1
COC[C@H]1CCCN1c1cccc2c1S(=O)(=O)N(C1CC1)CC[C@@H](C)O2	2	-2	.	5	8	.	.	.

Screens: PubChem BioAssay, The Scripps Research Institute Molecular Screening Center
